Assay results reported in ChEMBL document CHEMBL1649212, “AI-2/LuxS is involved in increased biofilm formation by Streptococcus intermedius in the presence of antibiotics” (2009).
Active and inactive are the calls of the source. The calls are words filed in the database; no cut-off is given here.

Key:
[1] = system: Streptococcus intermedius; assay: Antimicrobial activity against Streptococcus intermedius NCTC 11324 biofilm assessed as biofilm bacterial count at 0.10 ug/ml (Rvb =402.9 +/- 26.88 10^5 CFU/ml); assay type: functional
[2] = system: Streptococcus intermedius; assay: Antimicrobial activity against Streptococcus intermedius SI006 biofilm harboring luxS mutant gene assessed as biofilm bacterial count at 0.15 ug/ml (Rvb =310.8 +/- 17.10 10^5 CFU/ml); assay type: functional
[3] = system: Streptococcus intermedius; assay: Antimicrobial activity against Streptococcus intermedius SI006 biofilm harboring luxS mutant gene assessed as biofilm bacterial count at 0.10 ug/ml in presence of 0.8 nM autoinducer 4,5-dihydroxy-2,3-pentanedione (Rvb =413.7 +/- 24.47 10^5 CFU/ml); assay type: functional
[4] = system: Streptococcus intermedius; assay: Antimicrobial activity against Streptococcus intermedius NCTC 11324 planktonic cells assessed as bacterial count at 0.35 ug/ml (Rvb =756.9 +/- 62.98 10^8 CFU/ml); assay type: functional
[5] = system: Streptococcus intermedius; assay: Antimicrobial activity against Streptococcus intermedius NCTC 11324 biofilm assessed as biofilm bacterial count at 0.20 ug/ml (Rvb =402.9 +/- 26.88 10^5 CFU/ml); assay type: functional
[6] = system: Streptococcus intermedius; assay: Antimicrobial activity against Streptococcus intermedius SI006 planktonic cells harboring luxS mutant gene assessed as bacterial count at 0.25 ug/ml in presence of 0.8 nM autoinducer 4,5-dihydroxy-2,3-pentanedione (Rvb =768.6 +/- 46.24 10^8 CFU/ml); assay type: functional
[7] = system: Streptococcus intermedius; assay: Antimicrobial activity against Streptococcus intermedius NCTC 11324 assessed as biofilm formation at 0.10 to 0.25 ug/ml; assay type: functional, organism-based
In short: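 Wild-type NCTC 11324 was grown overnight in TSB and inoculated into TSB with ampicillin (0.02 to 0.10 μg/ml), ciprofloxacin (0.10 to 0.28 μg/ml) or tetracycline (0.05 to 0.30 μg/ml), added at time zero. Wells held plastic coverslips and were incubated 12 h at 37°C in 5% CO2 aerobic air. Biofilm was measured as described previously. Experiments were done three times in three parallels.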

[8] = system: Streptococcus intermedius; assay: Antimicrobial activity against Streptococcus intermedius SI006 biofilm harboring luxS mutant gene assessed as biofilm bacterial count at 0.10 ug/ml (Rvb =310.8 +/- 17.10 10^5 CFU/ml); assay type: functional
[9] = system: Streptococcus intermedius; assay: Antimicrobial activity against Streptococcus intermedius SI006 planktonic cells harboring luxS mutant gene assessed as bacterial count at 0.25 ug/ml (Rvb =708.1 +/- 47.64 10^8 CFU/ml); assay type: functional
[10] = system: Streptococcus intermedius; assay: Antimicrobial activity against Streptococcus intermedius NCTC 11324 assessed as growth inhibition at 0.5 ug/ml; assay type: functional
In short: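 Broth microdilution MIC in ultra-low-binding 96-well plates, inoculum ≈4 × 10^5. Growth was read at 595 nm, and the MIC was taken as the lowest antibiotic concentration inhibiting growth.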

[11] = system: Streptococcus intermedius; assay: Antimicrobial activity against Streptococcus intermedius NCTC 11324 planktonic cells assessed as bacterial count at 0.30 ug/ml (Rvb =756.9 +/- 62.98 10^8 CFU/ml); assay type: functional
In short: (§1)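 Planktonic wild-type cells were inoculated at ≈4 × 10^5 CFU/ml in TSB in ultra-low-binding plates. Media were without or with ampicillin (0.02 to 0.14 μg/ml), ciprofloxacin (0.10 to 0.35 μg/ml) or tetracycline (0.03 to 0.20 μg/ml). After 12 h at 37°C in 5% CO2 aerobic air, CFU were counted, run in parallel with the BacTiter-Glo ATP assay. Experiments were done three times in two parallels.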

[12] = system: Streptococcus intermedius; assay: Antimicrobial activity against Streptococcus intermedius SI006 biofilm harboring luxS mutant gene assessed as biofilm bacterial count at 0.20 ug/ml (Rvb =310.8 +/- 17.10 10^5 CFU/ml); assay type: functional
[13] = system: Streptococcus intermedius; assay: Antimicrobial activity against Streptococcus intermedius SI006 planktonic cells harboring luxS mutant gene assessed as bacterial count at 0.35 ug/ml in presence of 0.8 nM autoinducer 4,5-dihydroxy-2,3-pentanedione (Rvb =768.6 +/- 46.24 10^8 CFU/ml); assay type: functional
[14] = system: Streptococcus intermedius; assay: Antimicrobial activity against Streptococcus intermedius NCTC 11324 planktonic cells assessed as bacterial count at 0.25 ug/ml (Rvb =756.9 +/- 62.98 10^8 CFU/ml); assay type: functional; in short: as §1
[15] = system: Streptococcus intermedius; assay: Antimicrobial activity against Streptococcus intermedius SI006 biofilm harboring luxS mutant gene assessed as biofilm bacterial count at 0.20 ug/ml in presence of 0.8 nM autoinducer 4,5-dihydroxy-2,3-pentanedione (Rvb =413.7 +/- 24.47 10^5 CFU/ml); assay type: functional
[16] = system: Streptococcus intermedius; assay: Antimicrobial activity against Streptococcus intermedius NCTC 11324 biofilm assessed as biofilm bacterial count at 0.15 ug/ml (Rvb =402.9 +/- 26.88 10^5 CFU/ml); assay type: functional
[17] = system: Streptococcus intermedius; assay: Antimicrobial activity against Streptococcus intermedius SI006 planktonic cells harboring luxS mutant gene assessed as bacterial count at 0.35 ug/ml (Rvb =708.1 +/- 47.64 10^8 CFU/ml); assay type: functional
[18] = system: Streptococcus intermedius; assay: Antimicrobial activity against Streptococcus intermedius SI006 planktonic cells harboring luxS mutant gene assessed as bacterial count at 0.30 ug/ml (Rvb =708.1 +/- 47.64 10^8 CFU/ml); assay type: functional
[19] = system: Streptococcus intermedius; assay: Antimicrobial activity against Streptococcus intermedius NCTC 11324 planktonic cells assessed as bacterial count at 0.20 ug/ml (Rvb =756.9 +/- 62.98 10^8 CFU/ml); assay type: functional; in short: as §1
[20] = system: Streptococcus intermedius; assay: Antimicrobial activity against Streptococcus intermedius SI006 planktonic cells harboring luxS mutant gene assessed as bacterial count at 0.30 ug/ml in presence of 0.8 nM autoinducer 4,5-dihydroxy-2,3-pentanedione (Rvb =768.6 +/- 46.24 10^8 CFU/ml); assay type: functional
[21] = system: Streptococcus intermedius; assay: Antimicrobial activity against Streptococcus intermedius SI006 planktonic cells harboring luxS mutant gene assessed as bacterial count at 0.20 ug/ml in presence of 0.8 nM autoinducer 4,5-dihydroxy-2,3-pentanedione (Rvb =768.6 +/- 46.24 10^8 CFU/ml); assay type: functional

Compound: O=C(O)c1cn(C2CC2)c2cc(N3CCNCC3)c(F)cc2c1=O [CIPROFLOXACIN]
- CFU [1]: 768.1 ×10⁵ /ml
- CFU [2]: 333 ×10⁵ /ml
- CFU [3]: 814.7 ×10⁵ /ml
- CFU [4]: 2.6 ×10⁸ /ml
- CFU [5]: 577.2 ×10⁵ /ml
- CFU [6]: 4.72 ×10⁸ /ml
- Activity [7]: inactive
- CFU [8]: 324.1 ×10⁵ /ml
- CFU [9]: 1.16 ×10⁸ /ml
- Activity [10]: 0.5 µg/mL
- CFU [11]: 3.12 ×10⁸ /ml
- CFU [12]: 131 ×10⁵ /ml
- CFU [13]: 2.3 ×10⁸ /ml
- CFU [14]: 5.14 ×10⁸ /ml
- CFU [15]: 519.5 ×10⁵ /ml
- CFU [16]: 663.8 ×10⁵ /ml
- CFU [17]: 0.4 ×10⁸ /ml
- CFU [18]: 0.74 ×10⁸ /ml
- CFU [19]: 5.87 ×10⁸ /ml
- CFU [20]: 3.1 ×10⁸ /ml
- CFU [21]: 5.3 ×10⁸ /ml
